Source: ChEMBL document CHEMBL1156291, “Design of potent and selective GSK3beta inhibitors with acceptable safety profile and pharmacokinetics” (Bioorg Med Chem Lett, 2010)
≈ marks a conversion by molar mass, not a printed value.

Legend:
[1] = Solubility of the compound; format: physicochemical
Summary of the method: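 Solubility measured by nephelometry.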

[2] = Lipophilicity, log D at pH 7.4; format: physicochemical; details: buffer
[3] = Metabolic stability in mouse liver S9 fraction assessed as compound remaining after 15 mins; format: ADME, subcellular; details: read-out: Activity
Summary of the method: (§1)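 Compound exposed for 15 min to hepatic S9 fraction, human or mouse according to the line. Read-out is percent of parent compound remaining.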

Cytochrome P450 1A2 = target: T1, Cytochrome P450 1A2 (Homo sapiens, UniProt P05177); assay: Inhibition of human recombinant CYP1A2; format: ADME
T1 sequence (P05177 whole entry): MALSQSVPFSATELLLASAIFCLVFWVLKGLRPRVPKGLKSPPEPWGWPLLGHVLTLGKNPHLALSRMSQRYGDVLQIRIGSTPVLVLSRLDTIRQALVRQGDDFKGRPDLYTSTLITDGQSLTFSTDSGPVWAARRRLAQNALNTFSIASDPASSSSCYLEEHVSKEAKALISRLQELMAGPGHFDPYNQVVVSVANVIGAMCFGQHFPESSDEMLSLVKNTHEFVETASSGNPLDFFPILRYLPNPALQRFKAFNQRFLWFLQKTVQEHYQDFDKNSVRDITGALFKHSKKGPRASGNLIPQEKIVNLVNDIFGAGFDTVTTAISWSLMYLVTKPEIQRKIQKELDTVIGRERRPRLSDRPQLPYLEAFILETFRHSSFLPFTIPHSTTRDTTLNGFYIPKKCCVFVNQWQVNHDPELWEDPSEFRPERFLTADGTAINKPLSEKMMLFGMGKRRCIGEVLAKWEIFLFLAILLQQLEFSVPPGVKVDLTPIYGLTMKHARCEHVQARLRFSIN
Summary of the method: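 Human recombinant CYP1A2 with 3-cyano-7-ethoxycoumarin as probe substrate. Fluorescence read at Ex 410 nm / Em 460 nm. IC50 determined.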

[4] = Metabolic stability in human liver S9 fraction assessed as compound remaining after 15 mins; format: ADME, subcellular; details: read-out: Activity; summary of the method: as §1
Caco-2 = assay: Permeability across human Caco-2 cells assessed as compound transport per hr; format: ADME, cell-based
Albumin = Albumin (Homo sapiens, UniProt P02768); assay: Binding affinity to human serum albumin; format: ADME; details: isolated protein
Chain of Albumin (P02768 whole entry): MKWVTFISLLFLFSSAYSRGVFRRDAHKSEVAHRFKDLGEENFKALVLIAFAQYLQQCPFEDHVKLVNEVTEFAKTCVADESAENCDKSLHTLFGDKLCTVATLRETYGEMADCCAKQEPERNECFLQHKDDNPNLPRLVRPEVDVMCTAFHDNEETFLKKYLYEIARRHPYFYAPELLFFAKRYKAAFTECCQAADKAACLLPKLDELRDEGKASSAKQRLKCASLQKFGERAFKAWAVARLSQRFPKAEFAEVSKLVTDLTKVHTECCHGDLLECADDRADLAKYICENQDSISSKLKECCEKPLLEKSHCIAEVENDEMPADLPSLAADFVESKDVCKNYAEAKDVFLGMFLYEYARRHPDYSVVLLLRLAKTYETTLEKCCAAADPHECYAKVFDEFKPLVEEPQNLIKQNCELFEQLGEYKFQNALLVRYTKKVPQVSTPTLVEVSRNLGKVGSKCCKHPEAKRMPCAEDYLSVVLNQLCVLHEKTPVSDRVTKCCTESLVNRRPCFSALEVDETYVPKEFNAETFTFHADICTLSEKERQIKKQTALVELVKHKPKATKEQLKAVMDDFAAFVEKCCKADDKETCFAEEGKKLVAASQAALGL

[5] = target: Cytochrome P450 1A2 (Homo sapiens) (UniProt P05177); assay: Inhibition of human recombinant CYP1A2 by kinetic assay
Cytochrome P450 2D6 = Cytochrome P450 2D6 (Homo sapiens, UniProt P10635); assay: Inhibition of human recombinant CYP2D6; format: ADME
Chain of Cytochrome P450 2D6 (P10635 whole entry): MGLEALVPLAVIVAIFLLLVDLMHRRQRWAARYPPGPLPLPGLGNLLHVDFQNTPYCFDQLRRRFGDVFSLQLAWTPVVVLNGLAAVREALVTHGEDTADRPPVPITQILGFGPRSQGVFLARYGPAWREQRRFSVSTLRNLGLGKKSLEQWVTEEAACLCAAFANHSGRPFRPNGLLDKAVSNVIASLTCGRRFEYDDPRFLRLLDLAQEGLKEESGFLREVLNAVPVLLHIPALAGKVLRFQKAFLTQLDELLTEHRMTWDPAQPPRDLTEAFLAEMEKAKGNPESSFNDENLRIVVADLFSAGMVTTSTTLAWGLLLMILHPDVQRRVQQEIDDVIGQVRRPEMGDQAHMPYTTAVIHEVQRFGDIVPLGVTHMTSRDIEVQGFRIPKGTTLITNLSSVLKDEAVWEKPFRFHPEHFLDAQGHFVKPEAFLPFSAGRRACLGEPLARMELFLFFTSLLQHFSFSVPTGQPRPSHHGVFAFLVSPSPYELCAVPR

Cytochrome P450 2C19 = Cytochrome P450 2C19 (Homo sapiens, UniProt P33261); assay: Inhibition of human recombinant CYP2C19; format: ADME
Chain of Cytochrome P450 2C19 (P33261 whole entry): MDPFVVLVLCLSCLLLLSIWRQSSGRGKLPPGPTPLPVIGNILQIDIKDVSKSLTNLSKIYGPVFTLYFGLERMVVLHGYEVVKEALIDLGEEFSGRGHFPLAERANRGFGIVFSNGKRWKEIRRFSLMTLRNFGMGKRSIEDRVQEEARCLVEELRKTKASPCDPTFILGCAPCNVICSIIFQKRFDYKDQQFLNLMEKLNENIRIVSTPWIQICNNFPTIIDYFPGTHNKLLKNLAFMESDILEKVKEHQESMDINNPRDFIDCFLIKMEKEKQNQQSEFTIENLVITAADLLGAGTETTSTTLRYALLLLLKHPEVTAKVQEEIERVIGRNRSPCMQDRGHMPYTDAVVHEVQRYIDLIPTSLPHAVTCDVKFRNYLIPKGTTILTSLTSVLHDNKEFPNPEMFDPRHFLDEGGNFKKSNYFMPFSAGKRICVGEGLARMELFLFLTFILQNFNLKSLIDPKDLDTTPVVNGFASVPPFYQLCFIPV

hERG (KCNH2) = hERG (KCNH2) (Homo sapiens, UniProt Q12809); assay: Inhibition of human ERG at 10 uM
Chain of hERG (KCNH2) (Q12809 whole entry): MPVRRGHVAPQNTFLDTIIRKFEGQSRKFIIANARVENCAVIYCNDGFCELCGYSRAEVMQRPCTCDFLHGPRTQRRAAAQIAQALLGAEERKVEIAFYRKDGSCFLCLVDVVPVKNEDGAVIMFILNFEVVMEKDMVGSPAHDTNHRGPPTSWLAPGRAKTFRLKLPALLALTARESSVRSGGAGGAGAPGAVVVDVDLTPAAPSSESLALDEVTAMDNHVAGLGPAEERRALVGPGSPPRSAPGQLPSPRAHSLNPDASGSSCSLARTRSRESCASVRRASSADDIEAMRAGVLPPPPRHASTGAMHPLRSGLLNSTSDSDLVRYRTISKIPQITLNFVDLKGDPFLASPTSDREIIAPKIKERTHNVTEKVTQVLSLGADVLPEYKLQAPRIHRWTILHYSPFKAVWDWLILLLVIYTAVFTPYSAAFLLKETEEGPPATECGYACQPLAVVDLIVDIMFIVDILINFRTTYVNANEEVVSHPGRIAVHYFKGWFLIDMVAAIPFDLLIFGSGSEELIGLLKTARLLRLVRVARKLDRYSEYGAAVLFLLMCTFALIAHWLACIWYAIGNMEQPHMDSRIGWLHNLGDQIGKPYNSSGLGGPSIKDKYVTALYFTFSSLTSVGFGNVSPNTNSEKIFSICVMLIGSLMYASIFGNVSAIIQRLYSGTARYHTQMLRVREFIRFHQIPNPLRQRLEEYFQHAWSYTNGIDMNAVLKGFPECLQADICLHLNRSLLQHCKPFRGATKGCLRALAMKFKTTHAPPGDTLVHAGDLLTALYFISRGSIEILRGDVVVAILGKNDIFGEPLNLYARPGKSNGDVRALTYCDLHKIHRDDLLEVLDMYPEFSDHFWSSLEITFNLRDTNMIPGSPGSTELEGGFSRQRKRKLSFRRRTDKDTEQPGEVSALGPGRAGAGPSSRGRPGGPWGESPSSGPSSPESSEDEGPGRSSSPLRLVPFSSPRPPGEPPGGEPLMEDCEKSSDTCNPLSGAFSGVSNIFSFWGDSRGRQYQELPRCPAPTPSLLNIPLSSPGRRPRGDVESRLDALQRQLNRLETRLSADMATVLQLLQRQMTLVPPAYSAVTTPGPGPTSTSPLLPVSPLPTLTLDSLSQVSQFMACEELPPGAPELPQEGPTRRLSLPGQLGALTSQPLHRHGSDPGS

Cytochrome P450 2C9 = Cytochrome P450 2C9 (Homo sapiens, UniProt P11712); assay: Inhibition of human recombinant CYP2C9; format: ADME
Chain of Cytochrome P450 2C9 (P11712 whole entry): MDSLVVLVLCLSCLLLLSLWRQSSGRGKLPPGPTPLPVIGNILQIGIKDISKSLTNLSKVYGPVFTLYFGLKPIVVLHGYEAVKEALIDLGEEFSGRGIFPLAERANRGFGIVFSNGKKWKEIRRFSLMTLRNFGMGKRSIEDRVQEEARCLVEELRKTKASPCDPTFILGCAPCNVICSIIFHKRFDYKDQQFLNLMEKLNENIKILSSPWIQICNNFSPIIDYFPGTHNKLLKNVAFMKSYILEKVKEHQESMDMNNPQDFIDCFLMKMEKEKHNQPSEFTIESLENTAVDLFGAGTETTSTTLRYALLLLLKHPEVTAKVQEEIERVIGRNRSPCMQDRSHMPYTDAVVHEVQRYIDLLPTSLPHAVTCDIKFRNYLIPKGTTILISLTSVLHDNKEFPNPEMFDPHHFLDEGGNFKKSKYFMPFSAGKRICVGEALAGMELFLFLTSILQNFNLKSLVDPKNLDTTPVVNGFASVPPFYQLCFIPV

Cytochrome P450 3A4 = Cytochrome P450 3A4 (Homo sapiens, UniProt P08684); assay: Inhibition of human recombinant CYP3A4; format: ADME
Chain of Cytochrome P450 3A4 (P08684 whole entry): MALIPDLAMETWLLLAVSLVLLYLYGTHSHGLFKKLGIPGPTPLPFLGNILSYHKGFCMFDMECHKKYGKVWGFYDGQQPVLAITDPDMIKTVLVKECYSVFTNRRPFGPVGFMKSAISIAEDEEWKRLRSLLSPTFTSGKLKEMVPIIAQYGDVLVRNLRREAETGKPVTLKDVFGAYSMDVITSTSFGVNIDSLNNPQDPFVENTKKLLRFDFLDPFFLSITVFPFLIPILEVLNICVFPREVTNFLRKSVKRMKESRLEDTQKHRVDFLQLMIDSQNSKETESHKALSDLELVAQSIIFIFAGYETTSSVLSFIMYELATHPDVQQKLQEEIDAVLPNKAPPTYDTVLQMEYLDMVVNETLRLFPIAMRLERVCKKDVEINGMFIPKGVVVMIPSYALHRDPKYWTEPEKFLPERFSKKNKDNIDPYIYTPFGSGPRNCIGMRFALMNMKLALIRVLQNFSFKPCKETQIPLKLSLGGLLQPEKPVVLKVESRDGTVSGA

[6] = target: Cyclin-dependent kinase 4 (Homo sapiens) (UniProt P11802); assay: Inhibition of CDK4 at 10 uM
Chain of Cyclin-dependent kinase 4 (Homo sapiens) (P11802 whole entry): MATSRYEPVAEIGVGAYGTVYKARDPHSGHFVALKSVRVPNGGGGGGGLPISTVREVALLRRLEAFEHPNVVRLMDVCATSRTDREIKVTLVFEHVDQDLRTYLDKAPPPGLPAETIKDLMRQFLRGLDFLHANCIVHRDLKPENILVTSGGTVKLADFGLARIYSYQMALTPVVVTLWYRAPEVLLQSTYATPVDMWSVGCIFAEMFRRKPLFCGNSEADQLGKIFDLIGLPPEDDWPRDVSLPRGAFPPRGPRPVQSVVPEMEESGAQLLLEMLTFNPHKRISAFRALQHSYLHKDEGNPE

[7] = target: Cyclin-dependent kinase 2 (Homo sapiens) (UniProt P24941); assay: Inhibition of CDK2 at 10 uM
[8] = target: Glycogen synthase kinase-3 beta (Rattus norvegicus) (UniProt P18266); assay: Inhibition of GSK3-beta assessed as tau phosphorylation
[9] = target: Cyclin-dependent kinase 5 (Homo sapiens) (UniProt Q00535); assay: Inhibition of CDK5 at 10 uM
Chain of Cyclin-dependent kinase 5 (Homo sapiens) (Q00535 whole entry, looked up): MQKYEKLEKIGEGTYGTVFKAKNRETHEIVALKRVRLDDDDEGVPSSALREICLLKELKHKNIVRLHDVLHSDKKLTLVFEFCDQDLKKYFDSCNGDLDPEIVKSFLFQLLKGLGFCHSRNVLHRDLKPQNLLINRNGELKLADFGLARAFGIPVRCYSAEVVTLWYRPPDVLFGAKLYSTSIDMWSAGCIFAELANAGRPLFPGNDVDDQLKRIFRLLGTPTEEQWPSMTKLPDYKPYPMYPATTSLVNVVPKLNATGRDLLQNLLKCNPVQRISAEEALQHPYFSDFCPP

[10] = target: Cyclin-dependent kinase 9 (Homo sapiens) (UniProt P50750); assay: Inhibition of CDK9 at 10 uM
Chain of Cyclin-dependent kinase 9 (Homo sapiens) (P50750 whole entry): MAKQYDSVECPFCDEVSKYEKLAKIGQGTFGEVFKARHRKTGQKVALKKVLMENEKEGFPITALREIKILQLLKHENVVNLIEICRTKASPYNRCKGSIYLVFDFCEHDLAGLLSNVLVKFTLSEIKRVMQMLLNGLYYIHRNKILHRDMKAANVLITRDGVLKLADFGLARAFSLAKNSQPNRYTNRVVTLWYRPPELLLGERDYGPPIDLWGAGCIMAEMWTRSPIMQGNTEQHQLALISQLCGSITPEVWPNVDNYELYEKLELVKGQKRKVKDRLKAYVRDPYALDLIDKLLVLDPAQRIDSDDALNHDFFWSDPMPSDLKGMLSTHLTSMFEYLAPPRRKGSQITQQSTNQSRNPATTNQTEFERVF

[11] = target: Voltage-gated inwardly rectifying potassium channel KCNH2 (Homo sapiens, UniProt Q12809); assay: Inhibition of human ERG

| solubility [1] [µg/mL] | logD [2] | remaining at 0.25 h [3] [%] | IC50 (Cytochrome P450 1A2) [nM] | IC50 [5] [nM] | Compound | further results |
| --- | --- | --- | --- | --- | --- | --- |
| < 20 | 4.4 | 87 | 550 |  | CCCC(=O)Nc1n[nH]c2cc(Cl)c(Br)cc12 | remaining at 0.25 h [4]: 97%; permeability (Caco-2): 17.25% |
|  | < 1 |  | > 50000 |  | O=C(O)CCC(=O)Nc1n[nH]c2cc(Cl)ccc12 | solubility ([1]; read-out: solubility): 716 µg/mL (≈ 2670 µM); Activity (Albumin): < 90% |
|  |  |  | 13800 | 2700 | CCCC(=O)Nc1n[nH]c2cc(-c3cc(F)cc(F)c3)ccc12 |  |
|  |  |  | 1750 |  | CCCC(=O)Nc1n[nH]c2cc(Cl)c(-c3ccc(C)cc3)cc12 |  |
|  |  |  | 830 | 130 | CCCC(=O)Nc1n[nH]c2cc(Cl)c(-c3ccc(F)cc3)cc12 |  |
|  |  |  | 1900 |  | CCCC(=O)Nc1n[nH]c2cc(-c3ccsc3)ccc12 |  |
| < 20 | 4.4 | 10 | > 10000 | 70 | CCCC(=O)Nc1n[nH]c2cc(-c3ccc(O)cc3)c(Br)cc12 | IC50 (Cytochrome P450 2D6): > 10000 nM; remaining at 0.25 h [4]: 91%; Activity (Albumin): 99.3%; IC50 (Cytochrome P450 2C19): > 10000 nM; inhibition at 10 µM (hERG (KCNH2)): 7%; IC50 (Cytochrome P450 2C9): > 10000 nM; IC50 (Cytochrome P450 3A4): > 10000 nM |
|  | 2.2 |  |  |  | CCC(=O)Nc1n[nH]c2cc(Cl)ccc12 | solubility ([1]; read-out: solubility): 168 µg/mL (≈ 751 µM); Activity (Albumin): 92.8% |
| < 20 | 4.1 | 4 | < 400 | 30 | CCCC(=O)Nc1n[nH]c2cc(Cl)c(-c3ccoc3)cc12 | remaining at 0.25 h [4]: 45%; permeability (Caco-2): 12.3% |
| < 20 | 3.7 | 40 | < 400 | 80 | CCCC(=O)Nc1n[nH]c2cc(Cl)c(-c3ccccc3)cc12 | IC50 (Cytochrome P450 2D6): > 10000 nM; remaining at 0.25 h [4]: 91%; Activity (Albumin): 99.4%; permeability (Caco-2): 3.9%; IC50 (Cytochrome P450 2C19): > 10000 nM; inhibition at 10 µM (hERG (KCNH2)): 24%; IC50 (Cytochrome P450 2C9): > 10000 nM; IC50 (Cytochrome P450 3A4): > 10000 nM |
| < 20 | 3.1 |  |  |  | O=C(CN1CCOCC1)Nc1n[nH]c2cc(Cl)ccc12 |  |
| 54 (≈ 226 µM) | 3 | 93 |  |  | CCCC(=O)Nc1n[nH]c2c(F)c(F)ccc12 | remaining at 0.25 h [4]: 98%; permeability (Caco-2): 16.33% |
|  |  |  | 4460 |  | CCCC(=O)Nc1n[nH]c2cc(Cl)c(-c3ccc([N+](=O)[O-])cc3)cc12 |  |
| 4 (≈ 12.7 µM) | 2.4 | 56 |  |  | CCCC(=O)Nc1n[nH]c2c(F)c(F)c(-c3ccccc3)cc12 | remaining at 0.25 h [4]: 86% |
| > 208 |  | 100 |  |  | CN1CCN(CCCNC(=O)Nc2n[nH]c3cc(Cl)c(-c4ccccc4)cc23)CC1 |  |
| 67 (≈ 227 µM) |  | 4 | > 50000 | 22000 | CCCC(=O)Nc1n[nH]c2cc(-c3ccc(O)cc3)ccc12 | remaining at 0.25 h [4]: 58%; Activity (Albumin): 97.3%; permeability (Caco-2): 15.25% |
| 28 (≈ 75.5 µM) | 3.49 |  |  |  | O=C(CN1CCOCC1)Nc1n[nH]c2cc(Cl)c(-c3ccccc3)cc12 |  |
| < 20 |  | 79 |  |  | O=C(Nc1n[nH]c2cc(Cl)c(-c3ccccc3)cc12)N1CCCC1 |  |
| < 20 | 3.53 |  |  |  | CC(C(=O)Nc1n[nH]c2cc(Cl)c(-c3ccccc3)cc12)N1CCCCC1 (centres undefined) |  |
|  |  |  | > 10000 |  | CCCC(=O)Nc1n[nH]c2cc(Cl)c(-c3ccc(OCc4ccccc4)cc3)cc12 |  |
|  |  |  | > 10000 | 390 | CCCC(=O)Nc1n[nH]c2cc(-c3ccccc3)ccc12 |  |
|  |  |  | 1200 | 5900 | CCCC(=O)Nc1n[nH]c2cc(-c3cccnc3)ccc12 |  |
|  |  |  | 980 |  | CCCC(=O)Nc1n[nH]c2cc(Cl)c(-c3ccc(N)cc3)cc12 |  |
| < 20 |  | 85 |  |  | O=C(NCCCn1ccnc1)Nc1n[nH]c2cc(Cl)c(-c3ccccc3)cc12 |  |
| < 20 |  | 92 |  |  | O=C(Nc1ccccc1)Nc1n[nH]c2cc(Cl)c(-c3ccccc3)cc12 | inhibition [6]: < 50%; inhibition [7]: < 50%; IC50 [8]: 270 nM; inhibition [9]: < 50%; inhibition [10]: 81%; IC50 [11]: > 10000 nM |
| < 20 | 3.9 | 19 |  | 80 | CCCC(=O)Nc1n[nH]c2cc(Cl)c(-c3ccc(O)cc3)cc12 | permeability (Caco-2): 8.02% |
